# Where two headings read alike, the source gives them in different places.
# Key:
# [1] = test system: GM12878 cells; assay: MTS assay of cell proliferation, GM12878; type: cell-based, human; conditions: for IC50: Homo sapiens
# Method in brief: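 Lymphoblasts grown in RPMI 1640 with 15% FBS at 37 °C and 5% CO2. Plated at 5 × 10^3 per well, grown 24 h, then exposed 24 or 72 h to test compound alone or with 10 μM lignan inhibitor added. DMSO 0.2% final; vehicle controls. MTS/PMS in PBS pH 7.2 for 4 h at 37 °C; A492; cell-free background. Triplicate; normalized absorbance fitted for IC50 with 95% CI.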
# [2] = test system: A549 cells; assay: MTS assay of cell proliferation, A549; type: cell-based, human; conditions: for IC50: Homo sapiens
# Method in brief: (§1)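 Cells grown in DMEM with 10% FBS at 37 °C and 5% CO2. Plated at 5 × 10^3 per well, grown 24 h, then exposed 24 or 72 h to test compound alone or in pairs: 10 μM bleomycin-type or 250 μM alkylating agent added to the lignan, or 10 μM lignan added to either. DMSO 0.2% final; vehicle controls. MTS/PMS for 4 h; A492; cell-free background. Triplicate; IC50 fit, 95% CI.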
# [3] = test system: MCF7 cells; assay: MTS assay of cell proliferation, MCF7; type: cell-based, human; conditions: for decrease of EC50 due to HNL/BLM combination: MCF7, combination with honokiol (10 μM); for IC50: Homo sapiens
# Method in brief: as §1
# [4] = test system: PANC1 cells; assay: MTS assay of cell proliferation, PANC1; type: cell-based, human; conditions: for IC50: Homo sapiens
# Method in brief: as §1
# [5] = test system: UACC903 cells; assay: MTS assay of cell proliferation, UACC903; type: cell-based, human; conditions: for decrease of EC50 due to HNL/BLM combination: UACC903, combination with honokiol (10 μM); for IC50: Homo sapiens
# Method in brief: as §1
# [6] = molecular target: pol β; conditions: linear mixed-mode inhibition mechanism; cited from earlier work
# [7] = test system: human cancer cell lines A549, MCF7, PANC-1, UACC903; assay: MTS assay of cell proliferation, cell lines not specified; type: cell-based; conditions: combination with honokiol, cell line not specified
# Method in brief: as §1
# [8] = PANC1, combination with honokiol (10 μM)
compound,measurement,setting,value
bleomycin [BLM],−log(IC50) (95% CI),"[1]; GM12878, 24 h, supplemented with 10 μM HNL","4.2 (4.0, 4.3)"
same,−log(IC50) (95% CI),"[1]; GM12878, 24 h, tested compound alone","4.1 (3.91, 4.3)"
same,−log(IC50) (95% CI),"[1]; GM12878, 72 h, supplemented with 10 μM HNL","4.20 (4.0, 4.4)"
same,−log(IC50) (95% CI),"[1]; GM12878, 72 h, tested compound alone","4.1 (4.0, 4.3)"
same,−log(IC50) (95% CI),"[2]; A549, 24 h, supplemented with 10 μM HNL","5.30 (5.18, 5.43)"
same,−log(IC50) (95% CI),"[2]; A549, 24 h, tested compound alone","4.8 (4.7, 5.0)"
same,−log(IC50) (95% CI),"[2]; A549, 72 h, supplemented with 10 μM HNL","5.6 (5.5, 5.7)"
same,−log(IC50) (95% CI),"[2]; A549, 72 h, tested compound alone","5.2 (5.0, 5.3)"
same,−log(IC50) (95% CI),"[3]; MCF7, 24 h, supplemented with 10 μM HNL","6.0 (5.7, 6.2)"
same,−log(IC50) (95% CI),"[3]; MCF7, 24 h, tested compound alone","4.9 (4.8, 5.0)"
same,−log(IC50) (95% CI),"[3]; MCF7, 72 h, supplemented with 10 μM HNL","6.3 (6.1, 6.6)"
same,−log(IC50) (95% CI),"[3]; MCF7, 72 h, tested compound alone","5.3 (5.2, 5.4)"
same,decrease of EC50 due to HNL/BLM combination,[3],up to 10 fold
same,decrease of EC50 due to HNL/BLM combination,[3]; listed as bleomycin,10 fold
same,−log(IC50) (95% CI),"[4]; PANC1, 24 h, supplemented with 10 μM HNL","5.9 (5.7, 6.2)"
same,−log(IC50) (95% CI),"[4]; PANC1, 24 h, tested compound alone","4.9 (4.7, 5.1)"
same,−log(IC50) (95% CI),"[4]; PANC1, 72 h, supplemented with 10 μM HNL","6.09 (5.9, 6.3)"
same,−log(IC50) (95% CI),"[4]; PANC1, 72 h, tested compound alone","5.2 (5.0, 5.3)"
same,decrease of EC50 due to HNL/BLM combination,[4]; [8],up to 10 fold
same,decrease of EC50 due to HNL/BLM combination,"[4]; PANC1, combination with honokiol (10 μM), listed as bleomycin",10 fold
same,−log(IC50) (95% CI),"[5]; UACC903, 24 h, supplemented with 10 μM HNL","5.5 (5.4, 5.7)"
same,−log(IC50) (95% CI),"[5]; UACC903, 24 h, tested compound alone","4.9 (4.7, 5.0)"
same,−log(IC50) (95% CI),"[5]; UACC903, 72 h, supplemented with 10 μM HNL","6.3 (6.0, 6.5)"
same,−log(IC50) (95% CI),"[5]; UACC903, 72 h, tested compound alone","5.22 (5.1, 5.4)"
same,decrease of EC50 due to HNL/BLM combination,[5],up to 10 fold
same,decrease of EC50 due to HNL/BLM combination,[5]; listed as bleomycin,10 fold
C=C(C)[C@@H]1CC[C@]2(C)[C@H](CC=C3[C@@H]4C[C@@](C)(C(=O)O)CC[C@]4(C)CC[C@]32C)[C@@]1(C)CCC(=O)O [koetjapic acid],Ki,[6],low micromolar range
"Cn1nnc2c(C(N)=O)ncn2c1=O [TMZ, temozolomide]",IC50,"[1]; 24 h, read-out: −log(IC50) (95% CI), GM12878, 24 h, tested compound alone (converted)",< 1000 µM
same,IC50,"[1]; 72 h, read-out: −log(IC50) (95% CI), GM12878, 72 h, tested compound alone (converted)",316 µM
same,IC50,"[2]; A549, 24 h, read-out: −log(IC50) (95% CI), A549, 24 h, tested compound alone (converted)",398 µM
same,IC50,"[2]; A549, 72 h, read-out: −log(IC50) (95% CI), A549, 72 h, tested compound alone (converted)",251 µM
same,IC50,"[3]; MCF7, 24 h, read-out: −log(IC50) (95% CI), MCF7, 24 h, tested compound alone (converted)",501 µM
same,IC50,"[3]; MCF7, 72 h, read-out: −log(IC50) (95% CI), MCF7, 72 h, tested compound alone (converted)",200 µM
same,IC50,"[4]; PANC-1, 24 h, read-out: −log(IC50) (95% CI), PANC1, 24 h, tested compound alone (converted)",316 µM
same,IC50,"[4]; PANC-1, 72 h, read-out: −log(IC50) (95% CI), PANC1, 72 h, tested compound alone (converted)",158 µM
same,decrease of EC50 due to HNL/TMZ combination,[4]; [8],up to three-fold
same,IC50,"[5]; UACC-903, 24 h, read-out: −log(IC50) (95% CI), UACC903, 24 h, tested compound alone (converted)",631 µM
same,IC50,"[5]; UACC-903, 72 h, read-out: −log(IC50) (95% CI), UACC903, 72 h, tested compound alone (converted)",316 µM
same,decrease of EC50 due to HNL/TMZ combination,[7],up to three-fold
same,decrease of EC50 due to HNL/TMZ combination,[7]; listed as temozolomide,three-fold
